Assay results as given in ChEMBL document CHEMBL5316304, “Collaborative Virtual Screening Identifies a 2-Aryl-4-aminoquinazoline Series with Efficacy in an In Vivo Model of Trypanosoma cruzi Infection” (J Med Chem, 2023).
Values after ≈ are worked out from the molar mass of the structure shown.

Key:
[1] = Volume of distribution at steady state in Balb/C mouse plasma at 50 mg/kg, po or 0.1 mg/kg, iv by LC/MS/MS analysis; type: ADME, organism-based; conditions: in vivo
Method in brief: (§1)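 Female Balb/c mice dosed i.v. 0.1 mg/kg as part of a five-compound cassette, and p.o. 50 mg/kg, without ABT. PK parameters came from concentration–time profiles. Brain-to-plasma ratio was taken at 1 h.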

[2] = Half life in Balb/C mouse plasma at 12.5 mg/kg, po in presence of ABT by LC/MS/MS analysis; type: ADME, organism-based
Method in brief: (§2)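 Female Balb/c mice (n = 3 per route) dosed i.v. 2 mg/kg and p.o. 12.5 mg/kg. 1-Aminobenzotriazole, a CYP450 inhibitor, was given p.o. at 50 mg/kg 2 h before each dose. Parameters were derived from blood concentration–time profiles.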

[3] = Cmax in Balb/C mouse at 12.5 mg/kg, po or 2 mg/kg, iv in presence of ABT by LC/MS/MS analysis; type: ADME, organism-based; set-up: dose 12.5 mg/kg, route po; conditions: in vivo; method in brief: as §2
[4] = Toxicity in Balb/C mouse assessed as drug tolerability at 50 mg/kg, po bid measured after 5 days by LC/MS/MS analysis; type: organism-based; conditions: in vivo, 120 h, time 5 day
Method in brief: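 Healthy female mice, one per group, were dosed orally twice daily for 5 days at 10, 50 or 100 mg/kg, with vehicle controls (0.5% HPMC/0.5% benzyl alcohol/0.4% Tween 80 in water). Readouts were mortality, clinical signs, body weight, food consumption and gross pathology.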

[5] = Ratio of drug level in Balb/C mouse brain to plasma at 50 mg/kg, po or 0.1 mg/kg, iv measured after 1 hr by LC/MS/MS analysis; type: ADME, organism-based; method in brief: as §1
[6] = Intrinsic clearance in human liver microsomes at 1 uM incubated for 15 to 30 mins by LC/MS/MS analysis; type: ADME, Microsome; conditions: time 15-30 min
[7] = Cmax in Balb/C mouse at 50 mg/kg, po or 0.1 mg/kg, iv by LC/MS/MS analysis; type: ADME, organism-based; set-up: dose 50 mg/kg, route po; conditions: in vivo; method in brief: as §1
[8] = Half life in Balb/C mouse plasma at 2 mg/kg, iv in presence of ABT by LC/MS/MS analysis; type: ADME, organism-based; method in brief: as §2
[9] = Half life in Balb/C mouse at 50 mg/kg, po by LC/MS/MS analysis; type: ADME, organism-based; conditions: in vivo
Method in brief: (§3)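 Female Balb/c mice received a single i.v. dose of 1 mg/kg and a single oral dose of 50 mg/kg. PK parameters came from blood concentration–time profiles. Brain-to-plasma ratio was taken at 0.5 h.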

[10] = Volume of distribution at steady state in Balb/C mouse plasma at 12.5 mg/kg, po or 2 mg/kg, iv in presence of ABT by LC/MS/MS analysis; type: ADME, organism-based; conditions: in vivo; method in brief: as §2
[11] = Selectivity index, ratio of IC50 for human U2OS cells to IC50 for intracellular Trypanosoma cruzi infected in human U2OS cells; type: toxicity, cell-based
Method in brief: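 Host U2OS cell counts and intracellular parasite infection ratio were read from the same 72 h DRAQ5-stained confocal imaging assay. CC50 and EC50 came from 4-parameter logistic fits, and the selectivity index is their ratio.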

[12] = test system: Trypanosoma cruzi; assay: Antitrypanosomal activity against acute-stage Trypanosoma cruzi CL Brener infected in BALB/c mouse assessed as reduction in parasite burden at 50 mg/kg, po bid administered for 5 days by bioluminescence imaging based analysis relative to control; type: functional; set-up: scale not given: the % may be the effect or the level left; conditions: time 5 day
[13] = AUC (0 to last) in Balb/C mouse at 50 mg/kg, po or 0.1 mg/kg, iv by LC/MS/MS analysis; type: ADME, organism-based; set-up: dose 50 mg/kg, route po; conditions: in vivo; method in brief: as §1
[14] = Plasma protein binding in mouse at 2 uM incubated for 6 hrs by LC/MS/MS analysis; type: ADME
[15] = Toxicity in BALB/c mouse infected with acute Trypanosoma cruzi CL Brener assessed as adverse effects at 50 mg/kg, po bid; type: organism-based; conditions: in vivo
[16] = Oral bioavailability in Balb/C mouse at 12.5 mg/kg in presence of ABT by LC/MS/MS analysis; type: ADME, organism-based; conditions: in vivo; method in brief: as §2
[17] = Permeability of compound incubated for 3 hrs by PAMPA assay; type: ADME; conditions: read-out: permeability
[18] = Toxicity in Balb/C mouse assessed as drug tolerability at 12.5 mg/kg, po by LC/MS/MS analysis; type: organism-based; conditions: in vivo
[19] = Toxicity in Balb/C mouse assessed as drug tolerability at 50 mg/kg, po by LC/MS/MS analysis; type: organism-based; conditions: in vivo
[20] = Intrinsic clearance in mouse liver microsomes at 1 uM incubated for 15 to 30 mins by LC/MS/MS analysis; type: ADME, Microsome; conditions: time 15-30 min
[21] = test system: Trypanosoma cruzi; assay: Antitrypanosomal activity against intracellular Trypanosoma cruzi infected in human U2OS cells assessed as parasite growth inhibition incubated for 72 hrs by confocal microscopy; type: functional, organism-based; conditions: Trypanosoma cruzi, U2OS, 72 h
[22] = Kinetic solubility of compound in aqueous buffer at pH 6.8 incubated for 16 to 24 hrs by HPLC analysis; type: physicochemical; conditions: time 16-24 hrs, read-out: Kinetic_solubility
[23] = Oral bioavailability in Balb/C mouse plasma at 50 mg/kg by LC/MS/MS analysis; type: ADME, organism-based; conditions: in vivo
[24] = AUC (0 to last) in Balb/C mouse at 12.5 mg/kg, po or 2 mg/kg, iv in presence of ABT by LC/MS/MS analysis; type: ADME, organism-based; set-up: dose 12.5 mg/kg, route po; conditions: in vivo; method in brief: as §2
[25] = Volume of distribution at steady state in Balb/C mouse plasma at 50 mg/kg, po or 1 mg/kg, iv by LC/MS/MS analysis; type: ADME, organism-based; conditions: in vivo; method in brief: as §3
[26] = Ratio of drug level in Balb/C mouse brain to plasma at 50 mg/kg, po or 1 mg/kg, iv measured after 0.5 hrs by LC/MS/MS analysis; type: ADME, organism-based; method in brief: as §3
[27] = Cmax in Balb/C mouse at 50 mg/kg, po or 1 mg/kg, iv by LC/MS/MS analysis; type: ADME, organism-based; set-up: dose 50 mg/kg, route po; conditions: in vivo; method in brief: as §3
[28] = AUC (0 to last) in Balb/C mouse at 50 mg/kg, po or 1 mg/kg, iv by LC/MS/MS analysis; type: ADME, organism-based; set-up: dose 50 mg/kg, route po; conditions: in vivo; method in brief: as §3
[29] = Half life in Balb/C mouse at 1 mg/kg, iv by LC/MS/MS analysis; type: ADME, organism-based; conditions: in vivo; method in brief: as §3
[30] = Toxicity in Balb/C mouse assessed as adverse reactions at 50 mg/kg, po by LC/MS/MS analysis; type: organism-based; conditions: in vivo

In the case of c1ccc(-c2nc(N3CCC(c4ccccn4)C3)c3ccccc3n2)nc1 (racemic), the Vdss [1] is reported as 0.77 L/kg, the half-life [2] is reported as 3.3 h and the Cmax [3] is reported as 4243 ng/mL. For the same compound, the Activity [4] was “Non-Toxic”, the BPR [5] was 1.66 and the CLint [6] was 73 µL/min/mg. For the same compound, the Cmax [7] was 3360 ng/mL, the half-life [8] was 1 h and the half-life [9] was 7.2 h. For the same compound, the Vdss [10] was 0.94 L/kg, the “Selectivity Index” value [11] was 9.1 and the Activity [12] was 89.9%. The AUC(0-t) [13] was 9610 ng·h/mL, the PPB [14] was 99.9% and the Activity [15] was “Non-Toxic”. The F [16] was 67%, the Papp at 3 h [17] was 31.9 ×10⁻⁶ cm/s and the Activity [18] was “Toxic”. The Activity [19] was “Non-Toxic”, the “intrinsic clearance (CLint)” value [20] was 258 µL/min/mg and the IC50 [21] was 790 nM. It also gave a solubility kinetic [22] of 83 µg/mL (≈ 235 µM), an F [23] of 50% and an AUC(0-t) [24] of 26900 ng·h/mL.
For CC(C)(Nc1nc(-c2ccccn2)nc2ccccc12)c1ccccn1, the Vdss [25] was 0.909 L/kg, the BPR [26] was 1.6 and the Activity [4] was “Toxic”. For the same compound, the Cmax [27] was 6240 ng/mL, the AUC(0-t) [28] was 59900 ng·h/mL and the selectivity ratio ([11]; U2OS cells, read-out: Selectivity Index) was 25. For the same compound, the half-life [29] was 1.13 h, the PPB [14] was 94.2% and the Activity [30] was “Non-Toxic”. The Papp at 3 h [17] was 25.8 ×10⁻⁶ cm/s, the Activity [19] was “Non-Toxic” and the IC50 [21] was 1000 nM. The solubility kinetic [22] was 83 µg/mL (≈ 243 µM) and the F [23] was > 100%.
